The data set can be described thus: Toxicity liver stage against HepG2, at 10uM. It is filed as cell-based. The conditions noted are these: human, HepG2-A16-CD81EGFP cells; read-out: INHIBITION
On the set-up: test concentration 10 uM, cell line HepG2-A16-CD81EGFP. In short, it runs like this: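 Uninfected HepG2-A16-CD81EGFP cells, 3 × 10^3 per well, 1536-well, plated on prespotted compound at 10 μM final, parasite-free screening media added to match infected plates; puromycin 10 μM positive, DMSO 0.5% negative; run in parallel with 48 h PbLuc assay at 37 °C, 5% CO2; viability by CellTiter-Glo luminescence, normalized to controls.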
Consider `O=c1c2ccccc2nc2n1C(CSc1ccc(Br)cc1)CN2` (stereo unspecified), for which the cytotoxicity at 10 µM stood at 6.76%. The figure for `N#Cc1c(F)cccc1N1CCC(NS(=O)(=O)c2cccs2)CC1` is -7.39%; for `COc1cc(CNCC(O)c2ccc(F)c(F)c2)cc2c1OCO2` (stereo unspecified) it is -8.28%; for `CS(=O)(=O)N1C[C@@H]2OCC(=O)N(CC3CC3)[C@@H]2C1` it is -13.8%.

Regarding `CC(=O)N1N=C(c2ccccc2)OC1C(=O)N(C)Cc1ccccc1` (stereo unspecified), the cytotoxicity at 10 µM turned out to be 2.37%. `CN1CCN(CCCNC(=O)c2nc3ccccc3c(=O)[nH]2)CC1`: the cytotoxicity at 10 µM was -5.46%. The figure for `COC(=O)[C@H](CC(C)C)NC(=O)c1snnc1-c1ccc(OC)cc1` is 10.1%; for `CCn1c(=O)nc(N)c2c(-c3ccc(OC)cc3)csc21` it is -32.8%; for `CC(=O)N1CCc2ccc(NC(=O)c3cn(C)nn3)cc2C1` it is 5.45%. Regarding `COCC(=O)N1CCC2(COCc3cnc(NCc4ccco4)nc32)C1` (stereo unspecified), the cytotoxicity at 10 µM was -1.75%. As for `Cc1ccc(N2CC[C@H]3OCC[C@@]3(C(=O)N(C)C)C2)nn1`, the figure is 1.11%. On to `Cc1oncc1C(=O)N1CCC2(C1)CN(c1cccnc1)C(=O)CN2C` (stereo unspecified), for which the cytotoxicity at 10 µM was -5.26%. The figure for `CSc1[nH]nc(NC(=O)c2cccs2)c1C#N` is -1.04%; for `CCCNCc1ncc(C)c(OC)c1C` it is 0.105%; for `COc1ccc(-n2nnnc2C2(NCc3ccco3)CCCCC2)cc1` it is 9.65%. Turning to `Cc1ccc(-c2noc(C3CCN3C(=O)c3ccn(C)n3)n2)s1` (stereo unspecified), the cytotoxicity at 10 µM worked out at 3.56%. On to `CN1CCN(C(=O)[C@@H]2CN(C)C[C@]23COc2ccc(F)cc2C3=O)CC1`, for which the cytotoxicity at 10 µM turned out to be 3.06%. Take `CCN1CCC(N2CCC(c3nc(C)cc(C)n3)C2)CC1` (stereo unspecified): the cytotoxicity at 10 µM is 5.15%. In the case of `CC(=O)N1CCC(c2cncc(N3CCC(O)C3)n2)CC1` (stereo unspecified), the cytotoxicity at 10 µM was determined as 5.57%. On to `CN(C)S(=O)(=O)N1CCCC(C)(c2ncc(C(N)=O)s2)C1` (stereo unspecified), for which the cytotoxicity at 10 µM was -2.36%. As for `Cn1cc(CN2CCOC(c3cccc(-c4cccc(F)c4)n3)C2)cn1` (stereo unspecified), the figure is -11.1%.

For the molecule `Oc1cc(-c2cccs2)nc(C2CCCN(CC3=CCCOC3)C2)n1` (stereo unspecified), the cytotoxicity at 10 µM was -5.56%. The figure for `O=S1(=O)NC2(CCCN(CCc3ccccc3)C2)COc2ccccc21` (stereo unspecified) is 7.47%. The figure for `Cn1cc(CNCC(c2ccc(Cl)cc2)n2cccn2)cn1` (stereo unspecified) is 1.21%; for `CCCn1ccnc1-c1cccc(NC(=O)[C@H]2CCC(=O)N2)c1` it is -4.97%. The figure for `CCOC(C)C(=O)Nc1ccnn1-c1ccccc1C` (stereo unspecified) is -7.89%; for `COc1cccc(CCNC(=O)c2ccc(=O)n(C)c2)c1` it is -9.08%. Turning to `CCOc1cccc(CCNC(=O)NC2CCc3[nH]ncc3C2)n1` (stereo unspecified), the cytotoxicity at 10 µM came to 8.95%. The figure for `CC(Cn1cccn1)Nc1cnc2ccccc2n1` (stereo unspecified) is -7.67%; for `N#CCCN(Cc1ccco1)C(=O)C1CCCc2ccccc21` (stereo unspecified) it is -4.27%. Regarding `O=S(=O)(NCCc1ccccc1C(F)(F)F)N1CCOCC1`, the cytotoxicity at 10 µM amounted to 9.08%.

Take `N#Cc1cccc(NC(=O)N(CC(F)F)C2CC2)c1`: the cytotoxicity at 10 µM was -16.1%. The figure for `CNS(=O)(=O)c1ccc(CNC(=O)Nc2cc(C)on2)s1` is -2.34%.

As to `CC(C)(C)c1cnc(CN2CCN(c3ncccn3)CC2)o1`, the cytotoxicity at 10 µM is -18.1%.

For the molecule `CCC(NC(=O)c1cc(OC)c2c(c1)OCCO2)c1cccs1` (stereo unspecified), the cytotoxicity at 10 µM was -6.66%. As for `CC(C)n1ccc(C(=O)NCC(O)c2c(Cl)cccc2Cl)n1` (stereo unspecified), the figure is 1.81%; as for `Cc1nn(CC(C)C)c(C)c1CC(=O)N1CCCC(CNS(C)(=O)=O)C1` (stereo unspecified), 0.246%; as for `CCOCCOCc1cccc(CNc2cncc(-n3cccn3)n2)c1`, 7.74%. The figure for `CC(C)(C)OC(=O)NC(C)(C)c1noc(CSc2ccccn2)n1` is 9.18%.

`Cc1cc(S(=O)(=O)Nc2cccc(OC(F)F)c2)sc1C(=O)O`: the cytotoxicity at 10 µM was -0.229%. `CC(NC(=O)C1=NN(C)C(=O)CC1)c1cccc(Cl)c1` (stereo unspecified): the cytotoxicity at 10 µM is -2.45%. Turning to `CC(c1nc(C(C)(C)C)no1)N1CCN(c2ccc(C#N)cn2)CC1` (stereo unspecified), the cytotoxicity at 10 µM worked out at 3.84%.

For the molecule `CS(=O)(=O)Cc1cc(F)ccc1NCc1nnsc1Cl`, the cytotoxicity at 10 µM was -12.2%. With `Cc1cccc(C(=O)N2CCCN(CCc3scnc3C)CC2)c1`, the cytotoxicity at 10 µM is -2.52%.

In the case of `N#Cc1cc(NS(=O)(=O)CC2CCCCO2)ccc1F` (stereo unspecified), the cytotoxicity at 10 µM is -14.1%. `Cc1csc(N2CCN(Cc3cnc4c(c3)c(C)nn4C)CC2)n1`: the cytotoxicity at 10 µM is -0.54%. Regarding `Cn1cc(NC(=O)Nc2ccc3c(c2)OCO3)cn1`, the cytotoxicity at 10 µM is -0.37%. The figure for `COc1cc(OC)c(CNC(=O)NCC(=O)N2CCCC2)c(OC)c1` is 10.4%; for `Cc1nc(C)n(CC2CCCN(CCc3ccncc3)C2)n1` (stereo unspecified) it is -23%; for `CNC(=O)[C@H]1C[C@@H]2CN(C(=O)c3cnc(C)cn3)C[C@@H]2N1C` it is -108%. Regarding `CN(C)CC(=O)N1Cc2nc(C(=O)NCc3ccccc3)oc2C1`, the cytotoxicity at 10 µM is -81.5%. As for `CCN1CCc2nc(N3CCOCC3)nc(NC(C)C)c2C1`, the figure is -112%; as for `Cc1nccn1CCCn1c(=O)cnc2ccccc21`, 1.53%; as for `CCCc1cc(C(=O)N(Cc2cccnc2)C[C@@H]2CCC(=O)N2)no1`, 6.82%. The figure for `O=C(CCc1cc2n(n1)CCCN(CCc1ccccc1)C2)NC1CC1` is 12%; for `COc1cccc(N2CCN(Cc3ccc4occc4c3)CC2=O)c1` it is 24%. With `Cc1nsc(NC(=O)N2CCc3sccc3C2)n1`, the cytotoxicity at 10 µM is 18.5%. In the case of `CC(C)c1ccc(CC(=O)N2CCCC3(CN(C)C(=O)O3)C2)cc1` (stereo unspecified), the cytotoxicity at 10 µM stood at 16.2%. As for `CCc1nc(C)c(CN2CCOC(Cc3ccccc3Cl)C2)[nH]1` (stereo unspecified), the figure is -0.527%; as for `CCO[C@H]1C[C@@H](O)C12CCN(C(=O)CN1CCCCCC1=O)CC2`, 2.71%; as for `c1ccc2c(c1)nnn2CCCNC1CCOC2(CCOCC2)C1` (stereo unspecified), -4.66%.

`Cc1cccc(=O)n1CCC(=O)N1CCC2(CC1)OCCCC2O` (stereo unspecified): the cytotoxicity at 10 µM was -1.95%.

Consider `Cc1ccccc1N1CCN(C(=O)Cn2ccnc2)CC1=O`, for which the cytotoxicity at 10 µM is -1.86%. As for `Cc1ccccc1OCC1CCCN(C(=O)CN(C)C2CCNCC2)C1` (stereo unspecified), the figure is -5.54%. Turning to `CNC(=O)C(C)(C)NC(=O)c1cc(OCC2CCC2)cc(C(=O)OC)c1`, the cytotoxicity at 10 µM is -8.97%.

`CCc1nc(C2CCCN2C(=O)c2ccc(N(C)C)nn2)no1` (stereo unspecified): the cytotoxicity at 10 µM is -11.4%. On to `Cc1ccc(C(=O)N2CCCC(n3cccn3)C2)cc1S(C)(=O)=O` (stereo unspecified), for which the cytotoxicity at 10 µM is -4.63%. Regarding `COCc1ccc(C(=O)NCCCNc2ccc(C(F)(F)F)cn2)cc1`, the cytotoxicity at 10 µM was found to be 2.13%. The figure for `O=C(CCc1cccc(F)c1F)N1CCCC(n2cncn2)C1` (stereo unspecified) is -20.2%.

With `Cc1ccccc1C(=O)NCc1ccnc(N(C)C)c1`, the cytotoxicity at 10 µM is -8.84%. The figure for `CN(Cc1coc(-c2ccccc2)n1)C1CCCN(c2cccnn2)C1` (stereo unspecified) is -14%; for `CCc1cnc(CNc2ccc(C(=O)N3CCCC(C)C3)cc2C)o1` (stereo unspecified) it is -3.58%. As for `Cc1noc(CN2CCN(Cc3cccs3)CC2)n1`, the figure is -6.23%; as for `COc1cc(CN(C(=O)Nc2cccnc2OC)C2CC2)ccc1O`, -2.14%; as for `COCc1nc(C(=O)N2CCCCC2Cn2cccn2)cs1` (stereo unspecified), -19.1%. With `Cc1[nH]ncc1C(=O)N1CCCC(c2cc(C(F)(F)F)[nH]n2)C1` (stereo unspecified), the cytotoxicity at 10 µM was -7.2%. Take `Cn1cnc(S(=O)(=O)NCCCN2CCCCCC2)c1Cl`: the cytotoxicity at 10 µM is -9.53%.

Take `CN1CCOC(CNC(=O)Cc2ccccc2F)C1` (stereo unspecified): the cytotoxicity at 10 µM is -3.87%. On to `CS(=O)(=O)c1ccc(NC(=O)NCc2ccc3c(c2)CCC3)cn1`, for which the cytotoxicity at 10 µM was -4.92%. Consider `CC(C)(C)c1n[nH]c(C2CN(C(=O)CCc3cscn3)CCO2)n1` (stereo unspecified), for which the cytotoxicity at 10 µM is -17.3%.

In the case of `Cc1cnn(CCC(=O)N2CCCN(c3cccnn3)CC2)c1`, the cytotoxicity at 10 µM is 1.47%. The figure for `Cc1nc(CN2CCN(C(=O)c3cc(C4CC4)on3)CC2)cs1` is 2.21%; for `c1ccc2oc(CCCN3CCOC(Cn4cccn4)C3)nc2c1` (stereo unspecified) it is 0.987%; for `CC1CCCCN1C(=O)CN1CCN(c2ccc3nncn3n2)CC1` (stereo unspecified) it is 1.48%. The figure for `CCN(CC)C(=O)CN1CCc2nc(C3CCNCC3)nc(NC)c2C1` is -5.46%; for `Cc1noc(C)c1-c1cccc(C2CN(CC(=O)N(C)C)CCO2)n1` (stereo unspecified) it is 0.025%; for `O=C(NCC1CCOCC1)[C@H]1C[C@@H]2CCN(c3nncs3)C[C@@H]2O1` it is 1.73%. As for `COc1ccc(-c2cc(C3CCNCC3)ccn2)cc1`, the figure is 0.288%. In the case of `O=C(c1ccco1)N1CC[C@@H]2O[C@H](COCCN3CCCC3)CC[C@@H]21`, the cytotoxicity at 10 µM is -100%. The figure for `Cc1ccc(CN2CCn3c(CN4CCN(C)CC4)cnc3C2C)s1` (stereo unspecified) is 8.39%; for `Cc1ccc(CNC(c2cccc(F)c2)c2nccn2C)o1` (stereo unspecified) it is 5.48%. As for `Cc1cccc(COC[C@@H]2CC[C@H]3[C@H](CCN3C(=O)CC3CC3)O2)n1`, the figure is -64.8%.

Consider `CN(C)CC1CN(Cc2ccc(F)cc2)Cc2nccn2C1` (stereo unspecified), for which the cytotoxicity at 10 µM is -71.1%. For `CC(C)C(N)CNS(=O)(=O)Cc1cccc2cccnc12` (stereo unspecified), the cytotoxicity at 10 µM was -9.32%. As for `CN(C)C(=O)COC[C@]12COC[C@H]1CN(CCc1ccccc1)C2`, the figure is -1.69%; as for `CN1C(=O)[C@@H]2CC[C@H]1CN(S(=O)(=O)c1ccc(Cl)cc1Cl)C2`, 1.47%.
